Experimental data as given in ChEMBL document CHEMBL4130635, “2,4-Diaminoquinazolines as Dual Toll-like Receptor (TLR) 7/8 Modulators for the Treatment of Hepatitis B Virus” (J Med Chem, 2018).

What was measured:
Liver = assay: Upregulation of IP-10 mRNA expression levels in C57BL/6J mouse liver at 1 mg/kg, po by RT-qPCR analysis (reference value: 1); assay type: functional
Cynomolgus monkey [1] = assay: Activation of monocytes in cynomolgus monkey plasma assessed as upregulation of IL1Ra levels at 30 mg/kg, po after 24 hrs by Luminex assay (reference value: 320 pg/ml); assay type: functional, Macaca fascicularis
[2] = Cmax in cynomolgus monkey plasma at 30 mg/kg, po by LC-MS analysis; assay type: ADME, organism-based, Macaca fascicularis; design: dose 30 mg/kg, route oral
Procedure, shortened: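 Healthy cynomolgus monkeys received oral doses of 1, 3, 9 and 30 mg/kg, with a 2-week wash-out between doses. Systemic compound concentrations by LC−MS at 0.25, 0.5, 1, 2, 4, 8 and 24 h postdose.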

Cynomolgus monkey [3] = assay: Proinflammatory activity in cynomolgus monkey plasma assessed as TNFalpha levels at 1 mg/kg, po after 24 hrs by Luminex assay (reference value: 285 pg/ml); assay type: functional, organism-based; conditions: Macaca fascicularis

CCC[C@@H](CCO)Nc1nc(N)nc2c(F)cccc12
fold change (FC) (Liver): 775
Activity (Cynomolgus monkey [1]): 2970 pg/mL
Cmax [2]: 2070 ng/mL
Activity (Cynomolgus monkey [3]): Below limit of detection
